Source: PubChem (Broad Institute)
PAX8 inh HTS – inhibitors of PAX8-driven TPO luciferase reporter, primary screen, RMG-I cells, single concentration; SteadyGlo, 24 h; 360,000 tested, 1.2% active; AID 652154, 2013; inhibition, % at 12.6 µM;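 active means mean replicate inhibition at least 60% with every replicate also reaching 60%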;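 further: luciferase light reporting Pax8 driven TPO promoter activity; plate controls were median of neutral control wells for no effect and mitoxantrone controls for full effect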
PGC1a acetyl inh – inhibitors of PGC1a acetylation signal, primary screen, cell-based, U2OS, AlphaScreen, inhibitor mode. AlphaScreen anti-acetyl-lysine; with virally co-expressed GCN5 acetyltransferase. inhibition, % at 15.6 µM. 350,000 tested, 0.17% active. AID 651687, 2012;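 active means every replicate shows inhibition of at least 40%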;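 further: 0% = neutral control wells and 100% = positive control wells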
FGF22 binding – binders of human FGF22 protein, primary screen, FGF22 synaptogenesis inhibitor project, biophysical, thermal shift, single point | recombinant FGF22 thermal shift, SYPRO orange fluorescence; percent of sucrose octasulfate shift, DMSO zero | 340,000 tested, 1.5% active | Fibroblast growth factor 22 (Homo sapiens), Q9HCT0 | AID 651658, 2012 | activity (Tm shift, normalised), % at 9.99 µM;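 active means mean Tm shift, scaled 0 neutral to 100 positive control, at about 1.3% or above, every replicate too, limit read from the data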
Target sequence (Q9HCT0 whole entry, looked up): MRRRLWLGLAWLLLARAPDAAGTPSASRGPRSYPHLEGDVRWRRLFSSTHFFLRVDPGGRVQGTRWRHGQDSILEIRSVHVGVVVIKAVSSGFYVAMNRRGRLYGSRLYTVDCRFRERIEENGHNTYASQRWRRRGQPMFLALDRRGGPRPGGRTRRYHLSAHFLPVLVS
FN deposition inh – inhibitors of fibronectin matrix deposition, primary screen, AH1F cells, Alexa488-fibronectin fluorescence, plate reader; AH1F fibroblasts, overnight; inhibition, % at 12.6 µM; 350,000 tested, 0.086% active; AID 743247, 2014;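 active means mean inhibition across replicates of 30% or more, regardless of how many single replicates reach that level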;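 further: positive control wells lacked labelled fibronectin entirely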
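test system = AH1F fibroblasts assembling fluorescent fibronectin matrix | quantity = 10000 AH1F cells per well | buffer or medium = DMEM plus 2% serum, read in PBS | doses = single dose, pinned | incubation = 1 h cell attachment, overnight exposure to compound and label | detection = fluorescence at 485 nm excitation, 525 nm emission | read-out basis = inhibition from reduced deposited-fibronectin fluorescence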
EWS-Fli block – EWS/Fli-driven NR0B1 reporter inhibitors, primary screen, A673 cells, NR0B1 luciferase, luminescence, MLPCN library; 350,000 tested, 0.67% active; AID 651661, 2012; viability-normalised; inhibition, % at 12.6 µM;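 active means mean inhibition of at least 50% after viability correction, with every replicate also passing that limit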;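 further: firefly luciferase signal divided by Alamar Blue viability fluorescence both relative to DMSO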
HIV Env fusion – inhibitors of HIV-1 Env-driven cell-cell fusion, primary screen, HeLa-JRFL effector, CEM21 target cells, luciferase; inhibition, % at 12.3 µM; 360,000 tested, 1.1% active; AID 651610, 2012;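 active means mean replicate inhibition score of at least 50 and every replicate individually at or above 50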;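 further: 0% = plate neutral controls and 100% = maraviroc near 300 nM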
An asterisk follows results filed as active; u = inconclusive; x = not tested or not shown; [ ] = dose if it differs, or a comment. Sampled rows, rich in hits. Any-hit rate of the full collection: about 3.1%.

SMILES	PAX8 inh HTS	PGC1a acetyl inh	FGF22 binding	FN deposition inh	EWS-Fli block	HIV Env fusion
Cc1[nH]n(-c2ccccc2)c(=O)c1N=Nc1ccccc1O	66*	9	0	5	13	26
C[C@H]1CN([C@@H](C)CO)C(=O)c2c(c3ccccc3n2C)-c2ccccc2CO[C@@H]1CN(C)C(=O)[C@H]1CCCN1C	4	2	0	7	13	-45[16.7 µM]
N#Cc1ccc(OCCOCCNC2CCCC2)cc1	1	x	44*	-2	0	-19
COc1ccc2c3c(n(C)c2c1)[C@@H](CO)NCC31CCN(C(=O)Nc2ccccc2F)CC1	x	-2	0	x	3	x
COc1ccc(S(=O)(=O)N(C)C[C@@H]2Oc3ccc(NS(=O)(=O)c4ccccc4)cc3C(=O)N([C@@H](C)CO)C[C@@H]2C)cc1	13	-6	0	x	-3	19[16.7 µM]
CS(=O)(=O)Nc1ccc2c(c1)[C@@H]1C[C@H](CC(=O)NCc3ccc(Oc4ccccc4)cc3)O[C@@H](CO)[C@@H]1O2	85*	-18	0	-12	43	4[16.7 µM]
COc1cccc(C(=O)Nc2ccc3c(c2)C(=O)N(C)C[C@H](OC)[C@@H](C)CN(CC2CC2)[C@H](C)CO3)c1	-10	8	0	-3	5	x
COc1cc(OC)cc(C(=O)NC(=S)Nc2ccc3c4c(cccc24)CC3)c1	x	1	x	x	x	x
COc1cccc(C2c3cc4c(cc3OC(NNC(N)=O)C2C)OCO4)c1O (centres undefined)	41	-1	-1	9	41	-77
COc1ccc(CN(C)C[C@H]2OCCCC[C@@H](C)Oc3ccc(NS(=O)(=O)c4ccc(Cl)cc4)cc3C(=O)N([C@H](C)CO)C[C@H]2C)cc1	11	-2	0	-1	8	52[16.7 µM]
Cc1ccc(S(=O)(=O)N(C)C[C@H]2OCCCC[C@@H](C)Oc3ccc(NS(=O)(=O)c4cn(C)cn4)cc3C(=O)N([C@H](C)CO)C[C@@H]2C)cc1	-13	-4	0	-9	-2	-15[16.7 µM]
Cc1noc(C)c1S(=O)(=O)Nc1ccc2c(c1)C(=O)N([C@H](C)CO)C[C@@H](C)[C@H](CN(C)Cc1ccc(C(F)(F)F)cc1)OCCCC[C@@H](C)O2	u	5	0	x	x	44[16.7 µM]
Cc1ccc(C(=O)NNC(=O)C2CSC3(C)CCC(=O)N23)cc1 (centres undefined)	-14	x	0	0	-2	-3
CN(C)C(=O)c1ccc(-c2ccc([C@@H]3[C@H](CO)N4CCCCN(CC5CC5)C[C@@H]34)cc2)cc1	-67	-5	0	x	-12	x
C[C@H]1CN([C@@H](C)CO)C(=O)Cc2cc(NC(=O)Nc3ccc(C(F)(F)F)cc3)ccc2O[C@H]1CN(C)S(=O)(=O)c1cn(C)cn1	38	-5	-1	2	54*	15[16.7 µM]
Cc1ccc(/C=N/N=C/c2ccc(C)cc2)cc1	-85	1	0	2	-9	-3
COc1ccc(C(=O)N[C@H](C(=O)NCc2ccc(C)cc2)C(C)C)cc1	4	x	0	-1	-3	-2
O=c1[nH]c(=O)c2[nH]c(=S)[nH]c2[nH]1	-7	60*	-1	-6	-5	9
Cc1nn(-c2ccccc2)c(C)c1C(=O)OC(C)C(=O)Nc1ccc(C(N)=O)cc1 (centres undefined)	6	-9	43*	-8	-13	5
C[C@]12C(=O)N(c3ccc(Br)cc3)C(=O)N1[C@@H]1c3ccccc3OC[C@@H]1[C@H]2c1ccccc1	-9	-15	0	-2	-3	28
CN(CCCNC(=O)c1cc2c(=O)[nH]c3ccccc3c2n1C)Cc1ccccc1	-16	x	0	2	-5	59*
CO[C@H](CN(C)S(=O)(=O)c1ccccc1)[C@@H](C)CN(Cc1ccccc1Cl)[C@H](C)CO	x	-15	0	1	15	x
N#CC1=C(N)Oc2ccc3ccccc3c2C1c1cccnc1 (centres undefined)	26	x	43*	5	54*	5
N#Cc1cccc(NC(=O)c2ccccc2C(=O)O)c1	x	3	x	x	x	-32
CCOC(=O)c1nn(C)c2[nH]c(=O)n(C)c(=O)c12	-11	-3	44*	-13	-69	x
SMILES	PAX8 inh HTS	PGC1a acetyl inh	FGF22 binding	FN deposition inh	EWS-Fli block	HIV Env fusion
C[C@@H]1CN([C@H](C)CO)C(=O)c2cccc(NC(=O)c3cnccn3)c2O[C@H]1CN(C)Cc1ccccc1	5	8	0	x	2	64*[16.7 µM]
CC1C(=O)N(Cc2cn(CCC3OCCCO3)nn2)CCS(=O)(=O)N1Cc1ccc(-c2ccc(Cl)cc2)cc1 (centres undefined)	20	-3	44*	11	5	19
O=C(C[C@@H]1C[C@@H]2c3cc(NS(=O)(=O)c4ccc(F)cc4)ccc3O[C@@H]2[C@@H](CO)O1)NCc1ccc(Oc2ccccc2)cc1	106*	-7	0	x	36	-12[16.7 µM]
CO[C@@H]1CN(C)C(=O)c2cc(NC(=O)c3ccccc3F)ccc2OC[C@H](C)N(C(C)=O)C[C@H]1C	-9	-16	0	3	-9	-6[16.7 µM]
CN(C)S(=O)(=O)c1ccc(C(=O)NCC(=O)N/N=C/c2ccccc2)cc1	0	-4	44*	-2	7	2
CCC1(C)COC(C)(CC(=O)NNC(=O)Nc2ccccc2)OC1 (centres undefined)	5	x	44*	-3	4	-9
Cc1ccc(S(=O)(=O)N2C[C@H](O)COC[C@@H]3O[C@@H](CC(=O)N[C@H]4CCN(Cc5ccccc5)C4)CC[C@H]32)cc1	-1	5	0	2	-9	x
C[C@@H]1CCCCO[C@@H](CN(C)S(=O)(=O)c2cn(C)cn2)[C@@H](C)CN([C@@H](C)CO)C(=O)c2cc(NS(=O)(=O)c3ccc(Cl)cc3)ccc2O1	6	-6	1	-3	-14	-15[16.7 µM]
C[C@@H]1CN([C@H](C)CO)C(=O)c2cc(NC(=O)Nc3ccc4c(c3)OCO4)ccc2O[C@@H](C)CCCCO[C@H]1CN(C)C(=O)C1CCCCC1	x	14	0	x	13	37[16.7 µM]
O=C(CN1C(=O)c2ccccc2S1(=O)=O)c1ccc(Cl)cc1Cl	112*	x	0	0	x	62*
COc1ccc(CNC(=O)N(C)C[C@H]2OCc3ccccc3-c3c(n(C)c4ccccc34)C(=O)N([C@@H](C)CO)C[C@@H]2C)cc1	51	3	0	x	-9	58*[16.7 µM]
